Data from ChEMBL document CHEMBL1121953, “Carbon-7 substituted actinomycin D analogues as improved antitumor agents: synthesis and DNA-binding and biological properties” (J Med Chem, 1982).
In brackets after ≈: the same amount, converted by molar mass.

How the values were obtained:
[1] = In vitro growth inhibitory activity for effect on melting temperature of DNA was determined
Outline: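 DNA thermal denaturation; ΔTm = Tm of DNA-drug complex minus Tm of DNA. Drug 1.4×10⁻⁴ M, DNA (P) 1.4×10⁻³ M in 0.01 M phosphate buffer pH 7.0 with 5×10⁻³ M EDTA and 5% dimethyl sulfoxide.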

[2] = Therapeutic Index measured as the MTD/MED ratio compared to that of compound 3; conditions: read-out: Therapeutic index
Outline: (§1)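 Therapeutic index is MTD/MED, with ip dosing in 10% dimethyl sulfoxide-saline on a qd 1-4 or q4d 1, 5, 9 schedule. MED is the dose giving a 40% increase in life span over control in P-388-bearing mice. MTD is the LD10 in tumor-free male CDF1 mice (18-23 g) over 21 days, read from a log dose vs. percent mortality plot and averaged over 2-3 experiments.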

[3] = Therapeutic Index measured as the MTD/MED ratio compared to that of compound 4; conditions: read-out: Therapeutic index; outline: as §1
Homo sapiens = species: Homo sapiens; assay: In vitro growth inhibitory activity against human lymphoblastic leukemia cells; assay type: functional; conditions: read-out: ID50 (the source's name)
Outline: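 CCRF-CEM human lymphoblastic leukemia cells in log-phase growth; compounds dissolved in Me₂SO, final growth medium 1% Me₂SO.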

SMILES	DNA melting temperature shift (ΔTm) [1]	selectivity ratio [2]	selectivity ratio [3]	IC50 (Homo sapiens)
Cc1c2oc3c(C)c(OCC4CO4)cc(C(=O)N[C@H]4C(=O)N[C@@H](C(C)C)C(=O)N5CCC[C@H]5C(=O)N(C)CC(=O)N(C)[C@@H](C(C)C)C(=O)O[C@H]4C)c3nc-2c(C(=O)N[C@H]2C(=O)N[C@@H](C(C)C)C(=O)N3CCC[C@H]3C(=O)N(C)CC(=O)N(C)[C@@H](C(C)C)C(=O)O[C@H]2C)c(N)c1=O (some centres undefined)	6 °C	–	–	–
Cc1c2oc3c(C)c(O)c(N)c(C(=O)N[C@@H]4C(=O)N[C@H](C(C)C)C(=O)N5CCC[C@H]5C(=O)N(C)CC(=O)N(C)[C@@H](C(C)C)C(=O)O[C@@H]4C)c3nc-2c(C(=O)N[C@@H]2C(=O)N[C@H](C(C)C)C(=O)N3CCC[C@H]3C(=O)N(C)CC(=O)N(C)[C@@H](C(C)C)C(=O)O[C@@H]2C)cc1=O	–	15	10	–
Cc1c2oc3c(C)c(OCC(O)CO)cc(C(=O)N[C@H]4C(=O)N[C@@H](C(C)C)C(=O)N5CCC[C@H]5C(=O)N(C)CC(=O)N(C)[C@@H](C(C)C)C(=O)O[C@H]4C)c3nc-2c(C(=O)N[C@H]2C(=O)N[C@@H](C(C)C)C(=O)N3CCC[C@H]3C(=O)N(C)CC(=O)N(C)[C@@H](C(C)C)C(=O)O[C@H]2C)c(N)c1=O (some centres undefined)	5.1 °C	–	–	–
CCN(CC)C(=O)c1c2nc3c(C(=O)N(CC)CC)cc(OCC4CO4)c(C)c3oc-2c(C)c(=O)c1N (centres undefined)	0 °C	–	–	9 µg/mL (≈ 17.6 µM)
Cc1c2oc3c(C)c(O)c(N)c(C(=O)N[C@H]4C(=O)N[C@@H](C(C)C)C(=O)N5CCC[C@H]5C(=O)N(C)CC(=O)N(C)[C@H](C(C)C)C(=O)O[C@H]4C)c3nc-2c(C(=O)N[C@@H]2C(=O)N[C@H](C(C)C)C(=O)N3CCC[C@@H]3C(=O)N(C)CC(=O)N(C)[C@@H](C(C)C)C(=O)O[C@@H]2C)cc1=O	6.7 °C	–	–	–
CCN(CC)C(=O)c1c2nc3c(C(=O)N(CC)CC)cc(OCC(O)CO)c(C)c3oc-2c(C)c(=O)c1N (centres undefined)	0 °C	–	–	~10 µg/mL (≈ 18.9 µM)
